One assay concerns Legionella pneumophila. Description: Antibacterial activity against Legionella pneumophila Corby infected in differentiated human THP1 cells assessed as bacterial growth inhibition after 24 hrs.
Conditions: not given
Type of assay: functional. The method in brief:
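THP-1 monocytes at 5 × 10^5 cells/mL were differentiated with 100 nM PMA for 2 days. L. pneumophila Corby grown 3 days on BCYE agar was added at MOI 1. After 2 h, extracellular bacteria were washed off with PBS and compound was added in medium (control 1% DMSO). At 2 and 24 h, cells were lysed with 0.1% Triton X-100 and dilutions plated on BCYE. Colonies counted after 3–4 days at 37 °C. Three independent experiments in duplicate.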
As for `CC[C@H]1CN(CCOC)C(=O)[C@@H]2CCC[C@H]1N2S(=O)(=O)c1cc(Cl)cc(Cl)c1`, the “growth inhibition (GI)” value is “Dose-dependent effect”.

A further assay relates to Plasmodium falciparum. Description: Antiparasitic activity against Plasmodium falciparum 3D7 infected in human RBC assessed as decrease in parasitemia after 60 hrs by Hoechst 33342 staining-based flow cytometric method. The settings on record: 3D7, 60 h. Format: functional. The method in brief:
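Sorbitol-synchronized early-stage parasites, adjusted to 1% parasitemia at 2% hematocrit. Serial dilutions of compound in DMSO (≤0.05% per well) applied in triplicate for 60 h. Cells stained with 16.2 μM Hoechst 33342 in PBS for 20 min at room temperature. Parasitemia read by flow cytometry; IC50 estimated from dose–response curves.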
(Flow cytometry measures light scatter and fluorescence of single cells or particles in a stream.)
For `CC[C@H]1CN(CCOC)C(=O)[C@@H]2CCC[C@H]1N2S(=O)(=O)c1cc(Cl)cc(Cl)c1`, the IC50 turned out to be 8300 nM.

System in the next assay: not listed separately
Description: Displacement of 5-(3-(4-(((5S,6S)-10-(3,5-dichlorophenylsulfonyl)-2-oxo-5-vinyl-3,10-diazabicyclo[4.3.1]decan-3-yl)methyl)-1H-1,2,3-triazol-1-yl)propylcarbamoyl)-2-(6-(dimethylamino)-3-(dimethyliminio)-3,10-dihydroanthracen-9-yl)benzoate from Candida albicans FKBP12 after 30 mins by fluorescence polarization assay.
Conditions: not given
Summed up: (§1)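 Competitive fluorescence polarization against a TAMRA-labelled tracer in 20 mM NaCl, 20 mM HEPES pH 8.0, 0.002% Tween20. Ligand serially diluted 1:1 in DMSO, then diluted 50-fold into tracer-containing buffer and added to protein. Equilibrated 30 min at room temperature before polarization read. Competition curves fitted.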
In general terms: Polarisation of emitted light reports the rotation of a fluorescent probe.
On to `C=C[C@H]1CN(Cc2ccccn2)C(=O)[C@@H]2CCC[C@H]1N2S(=O)(=O)c1ccc(-c2ncccn2)cc1`, for which the Ki was found to be 52 nM.

In a further assay the target is Peptidyl-prolyl cis-trans isomerase FKBP1A (Homo sapiens, UniProt P62942). Description: Displacement of 5-(3-(4-(((5S,6S)-10-(3,5-dichlorophenylsulfonyl)-2-oxo-5-vinyl-3,10-diazabicyclo[4.3.1]decan-3-yl)methyl)-1H-1,2,3-triazol-1-yl)propylcarbamoyl)-2-(6-(dimethylamino)-3-(dimethyliminio)-3,10-dihydroanthracen-9-yl)benzoate from human FKBP12 after 30 mins by fluorescence polarization assay.
Sequence of Peptidyl-prolyl cis-trans isomerase FKBP1A (P62942 whole entry): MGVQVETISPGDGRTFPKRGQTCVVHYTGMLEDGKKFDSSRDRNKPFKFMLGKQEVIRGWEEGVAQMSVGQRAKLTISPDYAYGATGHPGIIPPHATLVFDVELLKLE
Conditions: not given
Summed up: as §1
The compound `C#CCN1C[C@H](C=C)[C@H]2CCC[C@@H](C1=O)N2S(=O)(=O)c1cc(Cl)cc(Cl)c1` yielded a Ki of 49 to 80 nM.
Still for that read-out and setting: the result for `C=C[C@H]1CN(CCOC)C(=O)[C@@H]2CCC[C@H]1N2S(=O)(=O)c1cc(Cl)cc(Cl)c1` reads 18.8 nM; that for `C=C[C@H]1CN(CCNC)C(=O)[C@@H]2CCC[C@H]1N2S(=O)(=O)c1cc(Cl)cc(Cl)c1`, 7 to 25 nM; that for `C=C[C@@H]1CN(CCF)C(=O)[C@@H]2CCC[C@H]1N2S(=O)(=O)c1cc(Cl)cc(Cl)c1`, 49 to 80 nM.
Same read-out and setting: the figure for `C=C[C@@H]1CN(CCN(C)C)C(=O)[C@@H]2CCC[C@H]1N2S(=O)(=O)c1cc(Cl)cc(Cl)c1` is 7 to 25 nM; for `C=C[C@H]1CN(CCOCC)C(=O)[C@@H]2CCC[C@H]1N2S(=O)(=O)c1cc(Cl)cc(Cl)c1` it is 21.1 nM; for `C=C[C@H]1CN(C)C(=O)[C@@H]2CCC[C@H]1N2S(=O)(=O)c1cc(Cl)cc(Cl)c1` it is 49 to 80 nM.
Same read-out and setting: the result for `C=C[C@H]1CN(CC(=O)O)C(=O)[C@@H]2CCC[C@H]1N2S(=O)(=O)c1cc(Cl)cc(Cl)c1` reads 7 to 25 nM; that for `C=C[C@H]1CN(CC(N)=O)C(=O)[C@@H]2CCC[C@H]1N2S(=O)(=O)c1cc(Cl)cc(Cl)c1`, 7 to 25 nM.
`C=C[C@H]1CN(CCCCOC)C(=O)[C@@H]2CCC[C@H]1N2S(=O)(=O)c1cc(Cl)cc(Cl)c1`: the Ki stood at 249 nM.
On the same count and under the same terms, the figure for `C=C[C@H]1CN(CC(=O)OCC)C(=O)[C@@H]2CCC[C@H]1N2S(=O)(=O)c1cc(Cl)cc(Cl)c1` is 7 to 25 nM; for `C=C[C@H]1CN(CCCOC)C(=O)[C@@H]2CCC[C@H]1N2S(=O)(=O)c1cc(Cl)cc(Cl)c1` it is 143 nM.
The same measure, in the same setting: the result for `C=C[C@H]1CNC(=O)[C@@H]2CCC[C@H]1N2S(=O)(=O)c1cc(Cl)cc(Cl)c1` reads 49 to 80 nM.
The compound `C=C[C@H]1CN(Cc2ncccc2F)C(=O)[C@@H]2CCC[C@H]1N2S(=O)(=O)c1cc(Cl)cc(Cl)c1` came in with a Ki of 11.8 nM.
Still for that read-out and setting: the figure for `C=C[C@H]1CN(CC#N)C(=O)[C@@H]2CCC[C@H]1N2S(=O)(=O)c1cc(Cl)cc(Cl)c1` is 49 to 80 nM.

As usually defined, the IC50 is the concentration that gives 50% inhibition. What is called Ki is the equilibrium dissociation constant of an inhibitor or competing ligand from its target.

The record behind these values is ChEMBL document CHEMBL4043294, “Chemogenomic Profiling of Human and Microbial FK506-Binding Proteins” (J Med Chem, 2018).
